This note sets out measurements from ChEMBL document CHEMBL2311498, “Sulfonylureas have antifungal activity and are potent inhibitors of Candida albicans acetohydroxyacid synthase” (J Med Chem, 2013).

≈ marks a conversion by molar mass, not a printed value. Calls of active or inactive are those of the source. The calls are words filed in the database; no cut-off is given here.

The subject of data set [1] is Candida albicans. The data set is described as follows: Antifungal activity against Candida albicans after 72 hrs by broth microdilution method. The class given is functional. A general note: In broth dilution the organism is exposed to a series of concentrations in liquid medium.
Data set [2] is described as follows: Inhibition of Candida albicans acetohydroxyacid synthase catalytic domain expressed in Escherichia coli by colorimetric method. Summed up: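 Catalytic subunit, His6-tagged, expressed in E. coli Rosetta and purified on Ni affinity resin with FAD present. Single-point colorimetric assay in 250 mM potassium phosphate pH 6.4 with 50 mM pyruvate, 10 mM MgCl2, 1 mM ThDP and 10 μM FAD, 30 °C for 30 min. Acid decarboxylation to acetoin, creatine/α-naphthol colour read at A525. Duplicates at 10–12 inhibitor levels, Ki from nonlinear fit, tight-binding equation where needed.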

Another data set deals with Saccharomyces cerevisiae. The data set is described as follows: Antifungal activity against Saccharomyces cerevisiae after 72 hrs by broth microdilution assay. The class given is functional. Summed up: (§1)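 Broth microdilution in YNB supplemented with 0.5% glucose and 100 mM ammonium sulfate, with compounds serially diluted from DMSO solutions. Inoculum came from single colonies of 48 h plates suspended in water, adjusted by 530 nm turbidity to 1 × 10^6 to 5 × 10^6 CFU/mL, then diluted to about 10^4 CFU/mL. Incubated at 35 °C with visual readings at 24, 48 and 72 h. MIC50/90 is the concentration giving 50%/90% growth inhibition; MIC50 is the mean of three measurements.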

Data set [3] is described as follows: Toxicity in po dosed rat. It is filed as organism-based. The following applies: in vivo.
In data set [4] the test system is Candida albicans. Briefly: Antifungal activity against Candida albicans after 72 hrs by disk diffusion method. It is filed as functional. The method in brief: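 Screened by disk diffusion: 10 μL of compound in DMSO applied to a disk on plates inoculated with yeast. Plates were incubated at 35 °C, and inhibition-zone diameters were measured at 24, 48 and 72 h against a DMSO control disk.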
On the technique in general: Agar diffusion results depend on both activity and mobility in agar.

Data set [5] is described as follows: Toxicity in id dosed rabbit. It is filed as organism-based, Oryctolagus cuniculus. The following applies: in vivo.
Data set [6] has as its system Candida albicans. Briefly: Antifungal activity against Candida albicans after 24 hrs by broth microdilution assay. The class given is functional. The method in brief:
as §1

In the case of `COC(=O)c1ccccc1CS(=O)(=O)NC(=O)Nc1nc(OC)cc(OC)n1` [BENSULFURON METHYL], the MIC50 (in general, the lowest concentration that inhibits either 50% of growth or 50% of the strains tested, depending on the study) is 62 µM (≈ 25.4 µg/mL) against Candida albicans [1] and 20.8 µM (≈ 8.54 µg/mL) against Saccharomyces cerevisiae. In data set [2] (read-out: Ki), the Ki (in general, the dissociation constant of the complex between target and ligand, obtained from inhibition or displacement) was 31 nM.

With `COC(=O)c1ccccc1S(=O)(=O)NC(=O)Nc1nc(C)cc(C)n1` [SULFOMETURON METHYL], the MIC50 entry in the data set with Candida albicans [1] is “inactive”. Further, in data set [2] (read-out: Ki), the Ki worked out at 634 nM. Moreover, in the data set with Saccharomyces cerevisiae, the MIC50 amounted to 19.5 µM (≈ 7.11 µg/mL).

For `COc1cc(Br)nc(NC(=O)NS(=O)(=O)c2ccccc2C(=O)OCCBr)n1`, in the data set on Candida albicans [1], the MIC50 is above 25 µM and the MIC90 (in general, the lowest concentration that inhibits either 90% of growth or 90% of the strains tested, depending on the study) was above 25 µM. For the same compound, the Ki in data set [2] (read-out: Ki) stood at 65 nM.

Consider `CCOC(=O)c1cnn(C)c1S(=O)(=O)NC(=O)Nc1nc(OC)cc(OC)n1` [PYRAZOSULFURON ETHYL], for which the MIC50 against Candida albicans [1] amounted to 62 µM (≈ 25.7 µg/mL); in the data set on Saccharomyces cerevisiae it was 41.7 µM (≈ 17.3 µg/mL). In addition, in data set [2] (read-out: Ki), the Ki turned out to be 66 nM.

For `CCOc1nc(NC)nc(NC(=O)NS(=O)(=O)c2ccccc2C(=O)OC)n1` [ETHAMETSULFURON METHYL], the MIC50 entry in the data set with Candida albicans [1] and in the data set with Saccharomyces cerevisiae was “inactive” in each case. In addition, the Ki in data set [2] (read-out: Ki) was determined as 656 nM.

In the data set with Candida albicans [1], `COc1cc(Br)nc(NC(=O)NS(=O)(=O)c2ccccc2C(=O)OCCO[Si](C)(C)C(C)(C)C)n1` gave an MIC50 above 25 µM and an MIC90 above 25 µM. The Ki in data set [2] (read-out: Ki) amounted to 49.8 nM.

For `COc1cc(Cl)nc(NC(=O)NS(=O)(=O)c2ccccc2C(=O)OCCO[Si](C)(C)C(C)(C)C)n1`, in the data set with Candida albicans [1], the MIC50 is above 25 µM and the MIC90 is above 25 µM. Moreover, the inhibitory constant (Ki) entry in data set [2] is “Not Active”.

In the case of `COC(=O)c1ccccc1S(=O)(=O)NC(=O)Nc1nc(Br)cc(OC)n1`, in the data set on Candida albicans [1], the MIC50 is 1 µM (≈ 0.445 µg/mL) and the MIC90 was 6.25 µM (≈ 2.78 µg/mL). In addition, the Ki in data set [2] (read-out: Ki) came to 3.8 nM.

In the data set with Candida albicans [1], `COc1cc(I)nc(NC(=O)NS(=O)(=O)c2ccccc2C(=O)OCCI)n1` gave an MIC50 of 12 µM (≈ 7.59 µg/mL) and an MIC90 of 25 µM (≈ 15.8 µg/mL). In addition, the inhibition constant (Ki) in data set [2] (read-out: Ki) turned out to be 93 nM.

As for `COc1cc(I)nc(NC(=O)NS(=O)(=O)c2ccccc2C(=O)OCCCl)n1`, in the data set on Candida albicans [1], the MIC50 turned out to be 4 µM (≈ 2.16 µg/mL) and the MIC90 was found to be 12.7 µM (≈ 6.87 µg/mL). For the same compound, in data set [2] (read-out: Ki), the Ki is 13.3 nM.

Take `CCOC(=O)c1ccccc1S(=O)(=O)NC(=O)Nc1nc(Br)cc(OC)n1`: in the data set with Candida albicans [1], the MIC50 came to 0.7 µM (≈ 0.321 µg/mL) and the MIC90 amounted to 1.56 µM (≈ 0.716 µg/mL). In data set [2] (read-out: Ki), the inhibition constant Ki was 4.1 nM.

In the data set on Candida albicans [1], `COc1cc(Br)nc(NC(=O)NS(=O)(=O)c2ccccc2C(=O)OCCO)n1` yielded an MIC50 above 25 µM and an MIC90 above 25 µM. In data set [2] (read-out: Ki), the Ki was determined as 27 nM.

In the data set with Candida albicans [1], `COC(=O)c1ccccc1S(=O)(=O)NC(=O)Nc1nc(Cl)cc(OC)n1` showed an MIC50 of 3 µM (≈ 1.2 µg/mL) and an MIC90 of 6.25 µM (≈ 2.51 µg/mL). In data set [2] (read-out: Ki), the inhibition constant Ki turned out to be 7.1 nM.

Regarding `COc1cc(Cl)nc(NC(=O)NS(=O)(=O)c2ccccc2C(=O)OCCO)n1`, in the data set on Candida albicans [1], the MIC50 was above 25 µM and the MIC90 was above 25 µM. Besides, the Ki in data set [2] (read-out: Ki) amounted to 65 nM.

On to `COc1cc(Br)nc(NC(=O)NS(=O)(=O)c2ccccc2C(=O)OCCI)n1`, for which, in the data set on Candida albicans [1], the MIC50 was above 25 µM and the MIC90 was above 25 µM. In data set [2] (read-out: Ki), the Ki was found to be 270 nM.

Consider `COc1cc(Cl)nc(NC(=O)NS(=O)(=O)c2ccccc2C(=O)OCCCl)n1`, for which, in the data set on Candida albicans [1], the MIC50 was 15 µM (≈ 6.74 µg/mL) and the MIC90 was above 25 µM. Moreover, in data set [2] (read-out: Ki), the Ki was determined as 62 nM.

With `COc1cc(I)nc(NC(=O)NS(=O)(=O)c2ccccc2C(=O)OCCBr)n1`, in the data set on Candida albicans [1], the MIC50 came to 12 µM (≈ 7.02 µg/mL) and the MIC90 was above 25 µM. In addition, in data set [2] (read-out: Ki), the inhibition constant Ki is 26 nM.

Regarding `CCOC(=O)c1ccccc1S(=O)(=O)NC(=O)Nc1nc(Cl)cc(OC)n1` [CHLORIMURON ETHYL], the LD50 (usually the dose at which mortality reaches 50%) was above 4000 mg/kg in data set [3] and above 2000 mg/kg in data set [5]. Also, the “diameter of the inhibition zone (DIZ)” value in the data set on Candida albicans [4] is listed as 25 mm. Besides, the figures for the MIC50 in the data set with Candida albicans [1] and with Saccharomyces cerevisiae were 2 µM (≈ 0.83 µg/mL) and 19.5 µM (≈ 8.09 µg/mL), respectively. Moreover, in data set [2] (read-out: Ki), the Ki worked out at 7 nM.

With `COc1cc(I)nc(NC(=O)NS(=O)(=O)c2ccccc2C(=O)OCCO[Si](C)(C)C(C)(C)C)n1`, in the data set on Candida albicans [1], the MIC50 was above 25 µM and the MIC90 is above 25 µM. Further, in data set [2] (read-out: Ki), the Ki is 13 nM.

Regarding `OC(Cn1cncn1)(Cn1cncn1)c1ccc(F)cc1F` [FLUCONAZOLE], the MIC50 in the data set with Candida albicans [6] was 0.93 µg/mL (≈ 3.04 µM).

Regarding `CCOC(=O)c1ccccc1S(=O)(=O)NC(=O)Nc1nc(I)cc(OC)n1`, the “diameter of the inhibition zone (DIZ)” value with Candida albicans [4] came to 35 mm. In the data set with Candida albicans [1], this compound registered an MIC50 of 0.6 µM (≈ 0.304 µg/mL) and an MIC90 of 1.56 µM (≈ 0.79 µg/mL). The Ki in data set [2] (read-out: Ki) was found to be 3.8 nM.

For `CCOc1ccccc1OS(=O)(=O)NC(=O)Nc1nc(OC)cc(OC)n1` [ETHOXYSULFURON], the “diameter of the inhibition zone (DIZ)” value in the data set on Candida albicans [4] was 30 mm. In addition, the MIC50 was determined as 2 µM (≈ 0.797 µg/mL) with Candida albicans [1] and 13 µM (≈ 5.18 µg/mL) against Saccharomyces cerevisiae. In addition, the Ki in data set [2] (read-out: Ki) was 20 nM.

In the data set with Candida albicans [1], `COc1cc(I)nc(NC(=O)NS(=O)(=O)c2ccccc2C(=O)OCCO)n1` showed an MIC50 above 25 µM and an MIC90 above 25 µM. Also, the Ki in data set [2] (read-out: Ki) is 15 nM.

On to `COc1cc(Br)nc(NC(=O)NS(=O)(=O)c2ccccc2C(=O)OCCCl)n1`, for which, in the data set on Candida albicans [1], the MIC50 is 15 µM (≈ 7.41 µg/mL) and the MIC90 is above 25 µM.

On to `COC(=O)c1ccccc1S(=O)(=O)NC(=O)Nc1nc(I)cc(OC)n1`, for which, in the data set with Candida albicans [1], the MIC50 worked out at 1 µM (≈ 0.492 µg/mL) and the MIC90 stood at 3.13 µM (≈ 1.54 µg/mL). In addition, in data set [2] (read-out: Ki), the inhibition constant Ki was 3.9 nM.

With `COc1cc(Cl)nc(NC(=O)NS(=O)(=O)c2ccccc2C(=O)OCCI)n1`, in the data set on Candida albicans [1], the MIC50 was above 25 µM and the MIC90 is above 25 µM. Also, in data set [2] (read-out: Ki), the Ki was found to be 1200 nM.

For `COC(=O)c1ccccc1S(=O)(=O)NC(=O)N(C)c1nc(C)nc(OC)n1` [TRIBENURON METHYL], the MIC50 entry with Candida albicans [1] and with Saccharomyces cerevisiae was “inactive” throughout. In data set [2] (read-out: Ki), the Ki came to 1640 nM.

Consider `COc1cc(Cl)nc(NC(=O)NS(=O)(=O)c2ccccc2C(=O)OCCBr)n1`, for which, in the data set with Candida albicans [1], the MIC50 is above 25 µM and the MIC90 is above 25 µM. For the same compound, the inhibition constant Ki in data set [2] (read-out: Ki) was determined as 257 nM.

Turning to `COc1nc(C)nc(NC(=O)NS(=O)(=O)c2ccccc2Cl)n1` [CHLORSULFURON], the MIC50 against Candida albicans [1] is 156 µM (≈ 55.8 µg/mL); with Saccharomyces cerevisiae, 117 µM (≈ 41.9 µg/mL). Further, the Ki in data set [2] (read-out: Ki) was found to be 434 nM.
